What was measured:
[1] = molecular target: T1, 5-hydroxytryptamine receptor 1A (Rattus norvegicus, UniProt P19327); assay: Inhibitory concentration against radioligand [3H]hydroxy-2-(di-n-propylamino)-tetralin binding to 5-hydroxytryptamine 1A receptor in rat
T1 sequence (P19327 whole entry): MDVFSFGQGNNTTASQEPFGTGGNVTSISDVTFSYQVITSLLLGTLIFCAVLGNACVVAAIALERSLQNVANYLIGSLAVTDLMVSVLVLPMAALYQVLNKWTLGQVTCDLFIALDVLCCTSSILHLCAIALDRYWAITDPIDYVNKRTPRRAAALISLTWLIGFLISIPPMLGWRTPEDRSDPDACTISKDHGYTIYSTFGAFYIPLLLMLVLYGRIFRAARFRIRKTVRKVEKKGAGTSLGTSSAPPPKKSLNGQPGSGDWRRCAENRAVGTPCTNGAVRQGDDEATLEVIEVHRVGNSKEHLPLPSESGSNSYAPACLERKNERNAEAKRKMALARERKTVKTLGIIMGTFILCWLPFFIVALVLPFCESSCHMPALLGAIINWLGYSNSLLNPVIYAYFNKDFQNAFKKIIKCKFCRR
In short: (§1)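 Male Wistar rat brain membranes in 50 mM Tris/HCl pH 7.7. Radioligands: PCP site 5 nM [3H]-PCP; D1 1 nM [3H]-SCH23390; 5-HT1A 0.2 nM [3H]-8-OH-DPAT; 5-HT2 5 nM [3H]-ketanserin; α1 0.2 nM [3H]-prazosin. Competition with at least five drug concentrations, filtration on PEI-soaked glass-fiber filters, scintillation counting, IC50 by nonlinear curve fit.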

[2] = molecular target: Serotonin 2 (5-HT2) receptor (Rattus norvegicus, UniProt P30994+P08909+P14842); assay: Inhibitory concentration against radioligand [3H]ketanserin binding to 5-hydroxytryptamine 2 receptor in rat; in short: as §1
[3] = molecular target: D(1A) dopamine receptor (Rattus norvegicus, UniProt P18901); assay: Inhibitory concentration against radioligand [3H]SCH-23390 binding to Dopamine receptor D1 in rat; in short: as §1
Sequence of D(1A) dopamine receptor (P18901 whole entry): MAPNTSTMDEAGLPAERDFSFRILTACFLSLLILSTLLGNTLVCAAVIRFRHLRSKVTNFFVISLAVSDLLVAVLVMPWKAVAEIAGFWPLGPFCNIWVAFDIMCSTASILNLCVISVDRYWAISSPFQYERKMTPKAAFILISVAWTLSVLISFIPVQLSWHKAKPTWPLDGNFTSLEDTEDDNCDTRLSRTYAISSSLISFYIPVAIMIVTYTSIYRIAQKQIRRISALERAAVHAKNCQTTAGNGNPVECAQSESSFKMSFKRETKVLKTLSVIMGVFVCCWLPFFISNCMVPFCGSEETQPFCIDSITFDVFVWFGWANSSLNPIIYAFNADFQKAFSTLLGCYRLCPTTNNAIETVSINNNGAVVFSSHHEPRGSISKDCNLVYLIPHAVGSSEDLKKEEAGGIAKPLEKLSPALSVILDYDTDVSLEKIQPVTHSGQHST

[4] = molecular target: D(2) dopamine receptor (Rattus norvegicus, UniProt P61169); assay: Inhibitory concentration against radioligand [3H](-)-sulpiride binding to Dopamine receptor D2 in rat
Sequence of D(2) dopamine receptor (P61169 whole entry): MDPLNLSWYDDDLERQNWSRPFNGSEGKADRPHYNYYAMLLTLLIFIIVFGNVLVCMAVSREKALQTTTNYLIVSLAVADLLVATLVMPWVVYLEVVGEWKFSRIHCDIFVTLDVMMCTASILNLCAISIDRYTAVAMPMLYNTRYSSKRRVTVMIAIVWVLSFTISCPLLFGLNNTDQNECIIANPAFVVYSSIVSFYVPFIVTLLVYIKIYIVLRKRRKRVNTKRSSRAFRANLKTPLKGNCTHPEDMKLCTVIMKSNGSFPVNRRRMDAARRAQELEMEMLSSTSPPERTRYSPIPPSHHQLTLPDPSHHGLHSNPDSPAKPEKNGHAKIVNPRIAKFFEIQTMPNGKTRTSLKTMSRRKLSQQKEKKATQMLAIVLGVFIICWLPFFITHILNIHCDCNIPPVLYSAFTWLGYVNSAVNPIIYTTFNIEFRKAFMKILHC
In short: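 Striatal membranes from male Wistar rats (200–250 g), homogenized in 50 mM Tris/HCl pH 7.7, washed by repeated 50000g spins. Filtration on PEI-soaked glass-fiber filters, then scintillation counting. IC50 by nonlinear curve fitting, duplicate determinations.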

[5] = species on record: Mus musculus; assay: Effective dose against (+)-SKF-10047-induced stereotyped behavior in mice was determined; assay type: functional
In short: (§2)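 Male ICR mice (25–30 g, 10 per group) acclimatized at least 1 h. Test drug given orally 30 min before (+)-SKF10,047 30 mg/kg ip. Stereotypy scored on a 0–5 scale from 10 min post-injection, every 5 min for 40 min. Vehicle plus three doses were tested. Total score expressed as percent of control, and ED25 derived.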

[6] = test system: Mus musculus; assay: Effect at an intraperitoneal dose of 10 mg/kg against methamphetamine-induced hyperlocomotion in mice; assay type: functional
[7] = molecular target: Glutamate receptor ionotropic, NMDA 1 (Rattus norvegicus, UniProt P35439); assay: Inhibitory concentration against radioligand [3H]PCP binding to PCP site of N-methyl-D-aspartate glutamate receptor in rat; in short: as §1
[8] = molecular target: T2, Adrenergic receptor alpha-1 (Rattus norvegicus, UniProt P15823+P23944+P43140); assay: Inhibitory concentration against radioligand [3H]prazosin binding to Alpha-1 adrenergic receptor in rat; in short: as §1
T2 sequence (P15823 whole entry): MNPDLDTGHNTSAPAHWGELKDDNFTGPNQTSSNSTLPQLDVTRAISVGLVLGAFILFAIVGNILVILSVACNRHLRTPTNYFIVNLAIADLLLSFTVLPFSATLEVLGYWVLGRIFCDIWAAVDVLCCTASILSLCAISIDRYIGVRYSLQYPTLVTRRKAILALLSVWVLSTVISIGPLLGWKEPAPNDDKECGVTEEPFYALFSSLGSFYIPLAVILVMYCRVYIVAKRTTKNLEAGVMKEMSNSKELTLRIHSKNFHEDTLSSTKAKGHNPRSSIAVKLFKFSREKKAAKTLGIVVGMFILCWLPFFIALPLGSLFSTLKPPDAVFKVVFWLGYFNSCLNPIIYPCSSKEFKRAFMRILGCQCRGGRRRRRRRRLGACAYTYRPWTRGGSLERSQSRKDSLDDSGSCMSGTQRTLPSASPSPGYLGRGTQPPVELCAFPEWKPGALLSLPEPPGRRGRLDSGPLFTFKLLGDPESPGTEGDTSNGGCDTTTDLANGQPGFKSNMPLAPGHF
T2 sequence (P23944 whole entry): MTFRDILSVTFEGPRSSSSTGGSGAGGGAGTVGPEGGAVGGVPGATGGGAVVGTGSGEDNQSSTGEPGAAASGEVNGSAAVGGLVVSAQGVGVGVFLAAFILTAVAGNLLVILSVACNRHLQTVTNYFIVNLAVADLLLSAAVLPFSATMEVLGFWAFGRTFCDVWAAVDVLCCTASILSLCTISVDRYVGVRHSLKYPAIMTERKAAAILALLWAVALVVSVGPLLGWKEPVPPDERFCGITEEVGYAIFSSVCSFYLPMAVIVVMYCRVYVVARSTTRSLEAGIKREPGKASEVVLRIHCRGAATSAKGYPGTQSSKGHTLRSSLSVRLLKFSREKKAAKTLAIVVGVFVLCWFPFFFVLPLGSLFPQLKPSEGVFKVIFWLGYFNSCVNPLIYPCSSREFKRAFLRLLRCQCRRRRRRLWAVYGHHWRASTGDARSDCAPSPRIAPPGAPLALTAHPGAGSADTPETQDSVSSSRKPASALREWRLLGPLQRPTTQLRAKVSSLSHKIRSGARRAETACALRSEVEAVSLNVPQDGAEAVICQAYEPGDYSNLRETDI
T2 sequence (P43140 whole entry): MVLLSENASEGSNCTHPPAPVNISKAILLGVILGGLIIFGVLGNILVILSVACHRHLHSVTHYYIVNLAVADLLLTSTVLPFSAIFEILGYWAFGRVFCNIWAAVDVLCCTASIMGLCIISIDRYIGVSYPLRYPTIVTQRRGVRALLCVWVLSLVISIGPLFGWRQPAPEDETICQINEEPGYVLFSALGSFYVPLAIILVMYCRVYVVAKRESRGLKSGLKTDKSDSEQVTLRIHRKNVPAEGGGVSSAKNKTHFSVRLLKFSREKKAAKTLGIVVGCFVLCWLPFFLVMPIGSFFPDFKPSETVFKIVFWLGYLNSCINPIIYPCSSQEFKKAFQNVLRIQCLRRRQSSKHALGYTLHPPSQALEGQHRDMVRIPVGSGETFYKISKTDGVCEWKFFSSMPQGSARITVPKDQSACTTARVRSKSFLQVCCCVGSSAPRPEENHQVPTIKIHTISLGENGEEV

[9] = molecular target: Sigma non-opioid intracellular receptor 1 (Rattus norvegicus, UniProt Q9R0C9); assay: Inhibitory concentration against radioligand [3H]3-PPP binding to Sigma opioid receptor type 1 in rat brain membrane; assay type: cell membranes
Sequence of Sigma non-opioid intracellular receptor 1 (Q9R0C9 whole entry): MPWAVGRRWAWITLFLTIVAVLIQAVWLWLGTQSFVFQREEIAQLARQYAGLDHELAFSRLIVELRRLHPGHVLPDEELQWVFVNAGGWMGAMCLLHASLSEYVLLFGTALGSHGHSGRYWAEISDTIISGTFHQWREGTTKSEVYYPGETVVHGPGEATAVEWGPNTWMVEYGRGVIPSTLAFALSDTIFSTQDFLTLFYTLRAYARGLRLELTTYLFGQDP
In short: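 Rat whole-brain membranes from male Wistar rats (200–250 g), homogenized in 50 mM Tris/HCl pH 7.7, washed by repeated 50000g spins. Incubated with 2 nM [3H]-(+)-3-PPP and at least five concentrations of unlabeled drug. Filtered on polyethylenimine-soaked glass-fiber filters and counted by scintillation. IC50 from nonlinear curve fitting of competition data, duplicate determinations.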

[10] = test system: Mus musculus; assay: Effect at an intraperitoneal dose of 30 mg/Kg against (+)-SKF-10047-induced stereotyped behavior in mice was determined; assay type: functional; in short: as §2

| SMILES | IC50 [4] [nM] | ED25 [5] [mg/kg] | IC50 [9] [nM] | further results |
| --- | --- | --- | --- | --- |
| CCCN(CCC)CCc1cccc(OC)c1OCCc1ccccc1.Cl | > 1000 | 79 | – | IC50 [1]: 3580 nM; IC50 [2]: 8800 nM; IC50 [3]: > 1000 nM; Control [6]: 98%; IC50 [7]: > 10000 nM; IC50 [8]: 11700 nM |
| O=C(CCCN1CCC(O)(c2ccc(Cl)cc2)CC1)c1ccc(F)cc1 [HALOPERIDOL] | – | – | – | Control [6]: 7.3% |
| CCCN(CCC)CCCc1ccc(OC)c(OCCc2ccccc2)c1.Cl | – | 44 | 1 | IC50 [1]: 373 nM; IC50 [2]: > 1000 nM; IC50 [3]: > 1000 nM; Control [6]: 99%; IC50 [7]: > 1000 nM; IC50 [8]: 14100 nM |
| CCCN(CCC)CCc1ccc(OC)c(OCCc2ccccc2)c1.Cl | > 1000 | 6.5 | – | IC50 [1]: 6460 nM; IC50 [2]: > 1000 nM; IC50 [3]: > 1000 nM; Control [6]: 119%; IC50 [7]: > 1000 nM; IC50 [8]: 10800 nM |
| CCCN(CCC)CCc1cc(Cl)ccc1OCCc1ccccc1.O=C(O)C(=O)O | – | 235 | – | IC50 [1]: 289 nM; IC50 [2]: 196 nM; IC50 [3]: > 1000 nM; IC50 [7]: > 1000 nM; IC50 [8]: 90 nM |
| OC(CCCN1CCN(c2ncc(F)cn2)CC1)c1ccc(F)cc1 (configuration not stated) [BMY-14802] | > 1000 | 7.6 | – | – |
| CCCN(CCC)CCc1ccc(OC)c(OCCc2ccc(OC)cc2)c1 | > 1000 | – | 1 | – |
| CCCN(CCC)CCc1ccc(O)c2c1-c1ccccc1CO2 | > 1000 | – | 558 | – |
| COc1ccc(CCN2CCOCC2)cc1OCCc1ccccc1 | > 1000 | – | > 1000 | – |
| CCCN(CCC)CCCc1cccc(OC)c1OCCc1ccccc1 | > 1000 | – | 13 | – |
| CCCCCCN(CCC)CCc1ccc(OC)c(OCCc2ccccc2)c1 | 619 | – | 1.8 | – |
| COc1ccc(CCN2CCN(c3ccccc3OC)CC2)cc1OCCc1ccccc1 | 11 | – | 25 | – |
| COc1ccccc1N1CCN(CCCc2cc(Cl)ccc2OCCc2ccccc2)CC1 | 16 | – | 319 | – |
| CCCN(CCC)CCc1cccc(OC)c1OCc1ccccc1.O=C(O)C(=O)O | > 1000 | – | 26 | Control [10]: 64% |
| Clc1ccc(OCCc2ccccc2)c(CCCN2CCN(c3ncccn3)CC2)c1 | 115 | – | 169 | – |
